The MIC is the least concentration at which growth counts as inhibited. In general, viability refers to a read-out of living cells in per cent, often relative to untreated cells.

Converted amounts (≈) assume the structure as drawn. “And” between values parts separate entries of the source, which are not always exact repeats. Identical values can stand only once. “Also recorded” adds a separate entry of the source. Like-named read-outs stand apart in the source and are kept apart here. A value given as a limit tells only on which side of the number the result lay.

Data set [1] has as its system GFP reporter strain of Mtb (Mtb pMSp12: GFP). Type of data set: cell-based, Mycobacterium tuberculosis.
A further data set has as its system H37Rv strain of Mtb. The note with it: H37Rv strain of Mtb in vitro; cited from earlier work.
Data set [2] can be described thus: MTT cytotoxicity assay, BJ-5ta cells. Type of data set: cell-based, Human. Particulars: human, BJ-5ta cells (hTERT immortalized human skin fibroblasts). A digest of the protocol: (§1)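 BJ-5ta fibroblasts seeded at 1.8 × 10⁴ cells/well, 24 h at 37 °C, 5% CO2. Then exposed 48 h to test compound at 1, 5 or 10 µM in 0.15% DMSO, 3 technical repeats. Dead-cell control was 0.2% Triton X-100 for 15 min. After PBS rinses, MTT 0.5 mg/ml final for 4 h, formazan dissolved in DMSO. A560 minus A630, DMSO-blank-corrected, % of untreated cells; mean ± SD.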

Data set [3] has as its system BJ-5ta (hTERT immortalized Human skin fibroblasts). Nature of the data set: MTT cytotoxicity assay, BJ-5ta cells. Type of data set: cell-based. The note with it: BJ-5ta, 48 h, MTT. A digest of the protocol:
as §1
Background: Tetrazolium assays rely on reduction of a dye to a coloured formazan, in cell work by metabolically active cells.

Another data set has as its system Vero cell line. Nature of the data set: MTT cytotoxicity assay, Vero cells. The note with it: 48 h. The format is cell-based. A digest of the protocol: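 Vero cells plated at 3.0 × 10³ cells/well, 24 h at 37 °C, 5% CO2. Then 48 h exposure to test compound at 1, 5 or 10 µM in 0.15% DMSO, triplicate technical repeats. Positive control was 0.2% Triton X-100 for 15 min. Cells PBS-rinsed, MTT 0.5 mg/ml final for 4 h, formazan dissolved in DMSO. Absorbance 560 nm against 630 nm background; survival vs untreated cells; SD, n = 3.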

Consider `c1ccc(Nc2ncnc3[nH]ccc23)cc1` [Compound 1, N-phenyl-7H-pyrrolo[2,3-d]pyrimidin-4-amine], for which the MIC90 in data set [1] was determined as 62.5 µM (≈ 13.1 µg/mL).

The compound `c1ccc(CCCNc2ncnc3[nH]ccc23)cc1` [Compound 22, N-(3-phenylpropyl)-7H-pyrrolo[2,3-d]pyrimidin-4-amine] gave an MIC90 in data set [1] of 14.45 µM (≈ 3.65 µg/mL).

For the compound “N-(3-morpholinopropyl)-7H-pyrrolo[2,3-d]pyrimidin-4-amine [Compound 28]”, in data set [1], the MIC90 stood at 125 µM.

Regarding `Fc1cccc(Nc2ncnc3[nH]ccc23)c1` [Compound 3, N-(3-fluorophenyl)-7H-pyrrolo[2,3-d]pyrimidin-4-amine], the MIC90 in data set [1] was > 125 µM.

Take “N-(3-nitrophenyl)-7H-pyrrolo[2,3-d]pyrimidin-4-amine [Compound 13]”: the MIC90 in data set [1] was 62.5 µM.

Turning to `c1nc(Nc2ccc(N3CCOCC3)cc2)c2cc[nH]c2n1` [Compound 15, N-(4-morpholinophenyl)-7H-pyrrolo[2,3-d]pyrimidin-4-amine], the MIC90 in data set [1] is 3.906 µM and 3.90 µM.

With “N-(2-methoxy-4-nitrophenyl)-7H-pyrrolo[2,3-d]pyrimidin-4-amine [Compound 14]”, the MIC90 in data set [1] was > 125 µM.

With `OCCNCCNc1ncnc2[nH]ccc12` [Compound 26, 2-((2-((7H-pyrrolo[2,3-d]pyrimidin-4-yl)amino)ethyl)amino)ethan-1-ol], the MIC90 in data set [1] was 125 µM (≈ 27.7 µg/mL).

In data set [1], “N-(3-(trifluoromethyl)phenyl)-7,7a-dihydro-1H-pyrrolo[2,3-d]pyrimidin-4-amine [Compound 4]” gave an MIC90 of 62.5 µM.

In the case of `c1ccc(CCCCNc2ncnc3[nH]ccc23)cc1` [Compound 23, N-(4-phenylbutyl)-7H-pyrrolo[2,3-d]pyrimidin-4-amine], the MIC90 in data set [1] is 3.713 µM and 3.71 µM.

As to `CC(C)OCCCNc1ncnc2[nH]ccc12` [Compound 27, N-(3-isopropoxypropyl)-7H-pyrrolo[2,3-d]pyrimidin-4-amine], the MIC90 in data set [1] turned out to be 125 µM (≈ 29.3 µg/mL).

As for `CO[C@H]1/C=C/O[C@@]2(C)Oc3c(C)c(O)c4c(O)c(c(/C=N/N5CCN(C)CC5)c(O)c4c3C2=O)NC(=O)/C(C)=C\C=C\[C@H](C)[C@H](O)[C@@H](C)[C@@H](O)[C@@H](C)[C@H](OC(C)=O)[C@@H]1C` [RF, rifampicin], the MIC in the data set with H37Rv strain of Mtb is recorded as 0.09 µM (≈ 0.0741 µg/mL).

Regarding `Brc1ccc(Nc2ncnc3[nH]ccc23)cc1` [Compound 10, N-(4-bromophenyl)-7H-pyrrolo[2,3-d]pyrimidin-4-amine], in data set [1], the MIC90 is 3.9 µM and 3.90 µM.

For `c1ccc(Oc2ccc(Nc3ncnc4[nH]ccc34)cc2)cc1` [Compound 11, N-(4-phenoxyphenyl)-7H-pyrrolo[2,3-d]pyrimidin-4-amine], the MIC90 in data set [1] is listed as 0.488 µM (≈ 0.148 µg/mL); in data set [1] ([…], no unit printed in the conclusion) it was 0.488. The viability at 48 h, 1 µM in data set [2] was 115%. Besides, the results for the “Cytotoxicity (in words)” value (in data set [3]; in the data set with Vero cell line; with Vero cell line (listed as N-(4-phenoxy phenyl)-7H-pyrrolo[2,3-d]pyrimidin-4-amine)) were “weakly cytotoxic; also recorded: weak cytotoxicity”, “no potential cytotoxicity risk” and “non-cytotoxic”, respectively. For the same compound, the Cell viability reduction entry with Vero cell line (highest concentration tested (1, 5, 10 µM tested)) was “no cell viability reduction observed”.
